# Assays:
# [1] = Treatment-emergent adverse events, first-in-human dose-escalation study; assay type: in vivo
# Outline: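 Safety set comprised all patients given ≥1 dose (N = 55; 5–270 mg, QD or BID schedules). TEAEs were counted from the first dose until 30 days after the last. Baseline was the last value before the first dose.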
# [2] = Dose-limiting toxicities, MTD and RDE; assay type: in vivo, human
# Outline: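 Patients with metastatic or locally advanced unresectable solid tumors received test compound alone, fasting, QD from 5 mg upward, plus 2 weeks on/1 week off and 150 mg BID 4 days on/3 days off schedules. The DLT window was 21 days with a 30% target DLT rate. A Bayesian 2-parameter logistic model with overdose control and a schedule covariate gave posterior DLT probabilities (mean, percentiles). Analysis set N = 52.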
# [3] = Noncompartmental PK of tuvusertib in plasma; assay type: in vivo, human
# immune cell subsets = assay: Immunophenotyping of whole blood by flow cytometry; assay type: in vivo, human; conditions: doses ≥130 mg, on-treatment period; full recovery during treatment breaks
# circulating tumor DNA = assay: Molecular response in plasma ctDNA; assay type: in vivo, human
# [4] = tested on: patients with advanced solid tumors; assay: Objective response according to RECIST v1.1; assay type: in vivo, human
# Outline: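 Investigator-assessed objective response per RECIST v1.1, based on change in the sum of longest diameters of target lesions. Patients received the test compound once or twice daily on continuous or intermittent schedules.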
# [5] = tested on: ATM^mut non–small cell lung cancer (NSCLC) xenograft model; conditions: monotherapy; Supplementary Fig. S1; cited from earlier work
# [6] = tested on: ARID1A^mut gastric cancer xenograft model; conditions: monotherapy; Supplementary Fig. S1; cited from earlier work
# [7] = tested on: xenograft models of BRCA^mut high-grade serous ovarian cancer; conditions: monotherapy and combination with niraparib; cited from earlier work
# [8] = lartesertib, niraparib, cisplatin, gemcitabine, irinotecan; preclinical; cited from earlier work
structure (smiles),measurement,setting,value
Cn1cncc1-c1c(F)cncc1NC(=O)c1c(N)nn2cc(F)cnc12 [Tuvusertib],Anemia TEAE,"[1]; Any grade, all doses, N = 55",39 (71) n (%)
same,Constipation TEAE,"[1]; Any grade, all doses, N = 55",13 (24) n (%)
same,Fatigue TEAE,"[1]; Any grade, all doses, N = 55",22 (40.0) n (%)
same,Nausea TEAE,"[1]; Any grade, all doses, N = 55",34 (62) n (%)
same,Vomiting TEAE,"[1]; Any grade, all doses, N = 55",21 (38) n (%)
same,Anemia TEAE,"[1]; Grade ≥3, all doses, N = 55",20 (36) n (%)
same,Constipation TEAE,"[1]; Grade ≥3, all doses, N = 55",0 n (%)
same,Fatigue TEAE,"[1]; Grade ≥3, all doses, N = 55",1 (2) n (%)
same,Nausea TEAE,"[1]; Grade ≥3, all doses, N = 55",0 n (%)
same,Vomiting TEAE,"[1]; Grade ≥3, all doses, N = 55",3 (6) n (%)
same,treatment-related AE anemia,[1]; across all dose levels,67%
same,treatment-related AE fatigue,[1]; across all dose levels,38%
same,treatment-related AE vomiting,[1]; across all dose levels,33%
same,TEAEs assessed as related to tuvusertib,[1]; all doses,87%
same,"abnormal ECG readings, vital signs, high-grade laboratory abnormalities",[1]; all doses,"No clinically significant abnormal ECG readings, vital signs or high-grade laboratory abnormalities were observed"
same,patients who experienced at least one TEAE,[1]; all doses,95%
same,Any grade ≥3 TEAE,"[1]; all doses, N = 55",26 (47) n (%)
same,Any serious TEAE,"[1]; all doses, N = 55",15 (27) n (%)
same,Grade ≥3 TEAE related to tuvusertib,"[1]; all doses, N = 55",19 (35) n (%)
same,Serious TEAE related to tuvusertib,"[1]; all doses, N = 55",3 (6) n (%)
same,TEAE leading to permanent tuvusertib discontinuation,"[1]; all doses, N = 55",3 (6) n (%)
same,TEAE leading to temporary tuvusertib discontinuation,"[1]; all doses, N = 55",26 (47) n (%)
same,TEAEs related to tuvusertib,"[1]; all doses, N = 55",48 (87) n (%)
same,Any TEAE,"[1]; all doses, N = 55, safety analysis set",52 (95) n (%)
same,constipation TEAE of any grade,[1]; at the MTD (n = 11),36%
same,nausea TEAE of any grade,[1]; at the MTD (n = 11),55%
same,vomiting TEAE of any grade,[1]; at the MTD (n = 11),36%
same,grade ≥3 TEAE anemia,[1]; at the RDE,none seen
same,nausea TEAE of any grade,[1]; at the RDE (n = 7),71%
same,anemia TEAE of any grade,[1]; overall,71%
same,fatigue TEAE of any grade,[1]; overall,40%
same,grade ≥3 TEAE lymphocyte count decreased,[1]; overall,7%
same,grade ≥3 TEAE neutrophil count decreased,[1]; overall,7%
same,nausea TEAE of any grade,[1]; overall,62%
same,grade ≥3 TEAE anemia,"[1]; overall, majority at doses ≥ MTD",36%
same,Grade ≥4 platelet count decreased,[1]; reported at dose levels exceeding the MTD,4%
same,DLT anemia requiring blood transfusion,[2]; 130 mg QD,1/8
same,DLT anemia requiring blood transfusion,[2]; 150 mg BID 4 days on/3 days off,3/4
same,DLT anemia requiring blood transfusion,[2]; 180 mg QD,3/10
same,median estimated DLT probability,[2]; 180 mg QD continuously,23%
same,upper boundary of the one-sided 95% credible interval of DLT probability,[2]; 180 mg QD continuously,37%
same,DLT anemia requiring blood transfusion,[2]; 220 mg QD 2 weeks on/1 week off,2/6
same,DLT anemia requiring blood transfusion,[2]; 270 mg QD,1/4
same,DLT upper gastrointestinal hemorrhage and decreased platelet counts (one each),[2]; 270 mg QD,2/4
same,patients who experienced DLTs,"[2]; as assessed by the SMC, observation period 21 days",Eleven
same,median estimated DLT probability,"[2]; intermittent 2 weeks on/1 week off schedule, no MTD formally established",< 20%
same,DLTs that were events of anemia requiring blood transfusion,[2]; of eleven patients with DLTs,10
same,dose proportionality of exposure,[3]; 5 to 270 mg,approximately dose proportional up to 180 mg QD and slightly more than proportional at higher doses
same,PK steady-state conditions achieved,[3]; cycle 1,≤ 8 days
same,half-life,"[3]; human, plasma, oral",1.2 to 5.6 h
same,Tmax,"[3]; human, plasma, po",0.5 to 3.5 h
same,monocytes and NK cell subsets,immune cell subsets,Transient decreases
same,Complete MRs for any mutations,circulating tumor DNA; ARID1A,2/8
same,Complete MRs for any mutations,circulating tumor DNA; ATRX,2/5
same,Complete MRs for any mutations,circulating tumor DNA; BRCA1/2,2/11
same,Complete MRs for any mutations,circulating tumor DNA; DAXX,2/3
same,MRs by tumor type,"circulating tumor DNA; breast cancer, 1/3",33%
same,MRs by tumor type,"circulating tumor DNA; other tumor types, 4/21",19%
same,MRs by tumor type,"circulating tumor DNA; ovarian cancer, 5/10",50%
same,MRs observed (patients),"circulating tumor DNA; patients treated with more than 130 mg QD, 14/37",38%
same,patients showing a reduction in sum of tumor diameter,"circulating tumor DNA; patients with MRs, 7/14",50%
same,patients showing a reduction in sum of tumor diameter,"circulating tumor DNA; patients without MRs, 8/33",24%
same,MRs observed (patients),circulating tumor DNA; the 10 patients who received lower doses,none
same,patients with stable disease (RECIST v1.1),"[4]; 15 patients, all doses",27%
same,duration of disease stabilization,"[4]; patient with unconfirmed partial response, 150 mg BID 4 days on/3 days off",9 months
same,antitumor activity,[5],antitumor activity as monotherapy
same,antitumor activity,[6],antitumor activity as monotherapy
same,antitumor activity,[7],antitumor activity as monotherapy and in combination with the PARP inhibitor niraparib
same,synergy with other DDR-targeting treatments and DNA-damaging agents,[8],pronounced synergy

# Source: PMC11094421 (Clinical Cancer Research, 2024)
